In ChEMBL document CHEMBL1134636, “Structure-activity studies on nociceptin analogues: ORL1 receptor binding and biological activity of cyclic disulfide-containing analogues of nociceptin peptides” (J Med Chem, 2001):
pEC50, pIC50: −log10 of the molar value. Peptide text beside a SMILES is read from it.

Legend:
[1] = target: T1, Nociceptin receptor (Homo sapiens, UniProt P41146); assay: Displacement of [3H]NC from human ORL1 receptor expressing HEK293 cell membrane; assay type: cell membranes
[2] = target: T1, Nociceptin receptor; assay: Efficacy for human ORL1 receptor expressing HEK293 cell membrane; assay type: functional, cell-based
Procedure, shortened: (§1)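 Membranes from HEK-293 cells expressing human ORL1 (10 μg) were incubated for 30 min at 24 °C with peptides (0.01 nM to 10 μM) in 20 mM HEPES pH 7.4 with 100 mM NaCl, 10 mM MgCl₂, 1 mM EDTA, 5 μM GDP and 400 pM [³⁵S]GTPγS. Binding was read with WGA-coated SPA beads.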

[3] = target: T1, Nociceptin receptor; assay: Efficacy for human ORL1 receptor expressing HEK293 cells; assay type: functional, cell-based; procedure, shortened: as §1

T1 sequence (P41146 whole entry): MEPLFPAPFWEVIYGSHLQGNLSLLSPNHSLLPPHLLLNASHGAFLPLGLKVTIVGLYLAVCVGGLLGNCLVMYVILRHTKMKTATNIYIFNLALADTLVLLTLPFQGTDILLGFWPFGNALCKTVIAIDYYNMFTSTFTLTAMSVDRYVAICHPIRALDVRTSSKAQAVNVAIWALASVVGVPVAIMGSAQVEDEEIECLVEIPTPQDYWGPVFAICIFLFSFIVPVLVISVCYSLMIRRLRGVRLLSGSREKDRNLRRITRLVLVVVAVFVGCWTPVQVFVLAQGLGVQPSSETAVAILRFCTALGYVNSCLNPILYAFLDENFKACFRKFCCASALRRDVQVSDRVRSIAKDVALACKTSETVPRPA

For C[C@H](NC(=O)[C@@H]1CSSC[C@H](NC(=O)[C@@H](NC(=O)[C@H](Cc2ccccc2)NC(=O)CNC(=O)CNC(=O)[C@@H](N)Cc2ccccc2)[C@@H](C)O)C(=O)N[C@@H](C)C(=O)N[C@@H](CCCNC(=N)N)C(=O)N[C@@H](CCCCN)C(=O)N1)C(=O)N[C@@H](CCCNC(=N)N)C(=O)N[C@@H](CCCCN)C(N)=O (HELM PEPTIDE1{F.G.G.F.T.C.A.R.K.C.A.R.K.[am]}$PEPTIDE1,PEPTIDE1,6:R3-10:R3$$$V2.0), the pIC50 [1] was 9.08, the Emax [2] was 99% and the pEC50 [3] was 7.50.
